Source: PMC10998571 (Proceedings of the National Academy of Sciences of the …, 2024)
No end group written: not given here.

How the values were obtained:
[1] = i.p. injection, mice; rhodamine fluorescence of tissue sections
[2] = system: IL-1β induced NF-κB activation in HEK293 cells; assay: IL-1β induced NF-κB activation; assay type: cell-based, human; settings: IL-1β 50 ng/mL, 18 h, N = 4
How it was run: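 HEK293 cells co-transfected with an NF-κB-response-element Firefly luciferase reporter (1 μg) and a Renilla reporter (0.1 μg) using Lipofectamine 3000. After 24 h, 15,000 cells/well were incubated with PBS or test compound (5 to 50 µM), with or without IL-1β, for 18 h at 37 °C. Dual-Glo Firefly, then Stop & Glo Renilla, 15 min RT each. Firefly normalised to Renilla and to ligand-treated cells.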

TNFR1 PLAD = assay: PLAD FRET biosensor; assay type: cell-based; settings: HEK293 cells, 24 h; FKC 50 µM, ZAF 100 µM or co-treatment; N = 4
How it was run: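 PLAD FRET biosensor made by transient Lipofectamine 3000 transfection of HEK293 cells with donor-only or donor/acceptor FRET pair DNAs. Cells moved to 96-well plates at 15,000 cells/well and treated with PBS (negative control), test compound and/or zafirlukast for 24 h before fluorescence intensity readout.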

TNFR1 [3] = target: T1, TNFR1 (Homo sapiens, UniProt P19438); settings: 37 (ZAF); ref 55 (Pep4-19); cited from earlier work
T1 sequence (P19438 30-242) 1: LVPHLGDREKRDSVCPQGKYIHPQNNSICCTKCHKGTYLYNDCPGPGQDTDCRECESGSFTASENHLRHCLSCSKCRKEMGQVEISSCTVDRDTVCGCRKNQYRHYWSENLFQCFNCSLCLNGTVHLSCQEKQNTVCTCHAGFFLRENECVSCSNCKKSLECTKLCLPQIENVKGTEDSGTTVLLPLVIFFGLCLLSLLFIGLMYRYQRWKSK
T1 sequence (P19438 30-242) 2: T1 sequence (P19438 30-242) 1

IL-23 receptor = settings: without affecting ligand binding; cited from earlier work
TNFR1 [4] = target: T1, TNFR1; assay: TNFR1 FRET biosensor; assay type: cell-based
How it was run: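 HEK293 cells transiently transfected (Lipofectamine 3000) with TNFR1ΔCD–GFP donor alone or with TNFR1ΔCD–RFP acceptor; donor-only served as the no-FRET control. Cells plated at 15,000 cells/well in 96-well plates and treated with PBS or test compound (5 to 50 µM) for 24 h. FRET read from fluorescence intensity; EC50 derived from the dose–response of FRET change.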

HEK293 cells = assay: MTT assay; assay type: cell-based, human; settings: FKC 5-50 µM, 24 h, absorbance at 560 nm, N = 4
NF-κB activation = settings: cited from earlier work
TNFR1/TNF = assay: Co-IP of TNFR1 and TNF; assay type: binding; settings: co-IP with His-tagged TNF beads, overnight 4 °C; FKC 50 µM or etanercept
How it was run: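 Ni-NTA agarose beads loaded with His-tagged human TNF for 4 h at 4 °C and washed with PBS. […] Samples were analysed by Western blotting, with equal bead-bound TNF and input TNFR1 as pull-down controls.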

Compound: Rho-FKCRRWQWRMKK-NH2 [rhodamine-conjugated FKC]
- localization in liver, kidney, and lung [1]: localization of FKC in all tissues

Compound: IL-1β: cytokine that binds IL-1 receptor to stimulate NF-κB activation (MedChemExpress, Cat# HY-P7028)
- NF-κB activation relative to basal level (IL-1β) [2]: 10 fold

Compound: COc1cc(C(=O)NS(=O)(=O)c2ccccc2C)ccc1Cc1cn(C)c2ccc(NC(=O)OC3CCCC3)cc12 [ZAF, zafirlukast]
- FRET change of the PLAD biosensor (TNFR1 PLAD): reduced FRET in the PLAD biosensor
- extent of inhibition of TNFR1 signaling (TNFR1 [3]): only exhibited partial inhibition

Compound: TEEEQQLY [compound 2305]
- inhibition of IL-23 signaling (IL-23 receptor): noncompetitively inhibit IL-23 signaling

Compound: FKCRRWQWRMKK-NH2 [FKC]
- EC50 (TNFR1 [4]): 25 µM
- toxicity in HEK293 cells (HEK293 cells): does not have any toxic effect in HEK293 cells

Compound: VQRWLIVWRIRK-NH2 [IDR]
- inhibition of NF-κB activation (earlier reports) (NF-κB activation): inhibit NF-κB activation

Compound: etanercept
- effect on receptor–ligand interaction (TNFR1/TNF): disrupting receptor–ligand interaction
